Experimental data from different studies.
Compare with care: the assays were run in different laboratories.
Target: Calcium/calmodulin-dependent protein kinase type II subunit beta (CAMK2B, Homo sapiens, UniProt Q13554)

`c1cnn2ncc(-c3ccnc(N4CCC45COC5)n3)c2c1` gave a remaining binding of 66% (binding; 1 µM).
For `O=C(c1ccc(Nc2ncc(Cl)c(-c3ccc(Cl)s3)n2)cc1)N1CCC(N2CCCC2)CC1`, the remaining binding was 87% (binding, competition with immobilised ligand; 1 µM).
`CN(c1nccc(-c2cnn3ncccc23)n1)C1CC1` has a remaining binding of 84% (binding; 1 µM).
`CNC(=O)[C@@H]1CC[C@@H](n2c(-c3ccc4cnccc4c3)nc3ccc(C(=O)NCc4cccc(C(N)=O)c4)cc32)C1` has a remaining binding of 100% (binding, competition with immobilised ligand; 1 µM).
`C[C@H](c1ccnc(Nc2nc3ccc(-c4cc(N(C)C)ncn4)cc3[nH]2)c1)N1CCN(C(=O)CC(F)(F)F)CC1` gave a remaining binding of 92% (cell-free assay, competition with immobilised ligand; 0.1 µM).
For `CN(C)c1ncc(F)c(-c2cnn3ncccc23)n1`, the remaining binding was 65% (binding; 1 µM).
`O=C(NCC1CCOCC1)c1n[nH]cc1NC(=O)c1c(F)cccc1F` has a remaining binding of 75% (binding, competition with immobilised ligand; 1 µM).
With `CN([C@@H]1CCc2c(CC(=O)O)c3cc(S(C)(=O)=O)ccc3n2C1)S(=O)(=O)c1ccc(F)cc1` the remaining binding was 100% (cell-free assay, competition with immobilised ligand; 1 µM).
`O=C(c1ccc(Nc2nccc(-c3cc4ccccc4s3)n2)cc1)N1CCC(N2CCCC2)CC1` has a remaining binding of 100% (binding, competition with immobilised ligand; 1 µM).
`CO[C@H]1CC[C@H](CNc2ccc(S(=O)(=O)NC(=O)c3ccc(N4CCN(CC5=C(c6ccc(Cl)cc6)CC(C)(C)CC5)CC4)cc3Oc3cnc4[nH]ccc4c3)cc2[N+](=O)[O-])CC1` gave a remaining binding of 80% (cell-free assay, competition with immobilised ligand; 1 µM).
The remaining binding of `Cc1cnc(Nc2ccc(C(=O)N3CCC(N4CCCC4)CC3)cc2)nc1-c1cc2ccccc2s1` is reported as 90% (binding, competition with immobilised ligand; 1 µM).
`C=CC(=O)N1CCC(C(=O)NCC(=O)N2CCN(c3nc(-c4cnc(N)nc4C(F)F)nc(N4CCOCC4)n3)CC2)CC1` has a remaining binding of 100% (binding, competition with immobilised ligand; 1 µM).
The remaining binding of `COc1ncc2cc3ccccc3nc2c1C#N` is reported as 87% (cell-free assay, competition with immobilised ligand; 5 µM).
For `N[C@H]1CCN(c2nccc(-c3cnn4ncccc34)n2)C1`, the remaining binding was 100% (binding; 1 µM).
For `FC(F)(F)Oc1cccc(-c2cnc3ccc(-c4ccncc4)nn23)c1`, the remaining binding was 47% (cell-free assay, competition with immobilised ligand; 5 µM).
`C[C@@H](c1cccc(C#N)c1)n1cc(Cl)cc(C(N)=O)c1=N` has a remaining binding of 100% (cell-free assay, competition with immobilised ligand; 1 µM).
With `CC1CCCN1c1nccc(-c2cnn3ncccc23)n1` (stereo not drawn) the remaining binding was 98% (binding; 1 µM).
The remaining binding of `c1ccc(N2CCN(Cc3nc4ccccc4[nH]3)CC2)nc1` is reported as 100% (cell-free assay, competition with immobilised ligand; 1 µM).
The remaining binding of `C[C@@H]1CCN(c2nccc(-c3cnn4ncccc34)n2)C1` is reported as 78% (binding; 1 µM).
The remaining binding of `C[C@H](NC(=O)c1cnc2n1[C@](C)(Cc1ccc(C#N)cc1)C(=O)N2c1cc(Cl)c(F)c(Cl)c1)C(=O)NC1(c2ccccn2)CC1` is reported as 100% (cell-free assay, competition with immobilised ligand; 1 µM).
The remaining binding of `Nc1ncc2c(n1)-c1c([nH]c3ccc(C#CC4CC4)cc13)CCCC2` is reported as 100% (binding, competition with immobilised ligand; 1 µM).
